2 compounds from ChEMBL document CHEMBL4196017, “Design, synthesis and identification of silicon-containing HCV NS5A inhibitors with pan-genotype activity” (Eur J Med Chem, 2018) can be followed below.

The nature of series [1]: Ratio of drug uptake in Sprague-Dawley rat liver to plasma at 10 mg/kg, ig administered as single dose measured after 24 hrs by UPLC-MS/MS analysis. The format is ADME, organism-based. The note with it: po.
The nature of series [2]: Protein binding in human plasma at 1 uM after 6 hrs by UPLC-MS/MS based equilibrium dialysis method. The note with it: read-out: PPB (converted). It is filed as ADME, cell-free. The method, boiled down:
(§1)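 Equilibrium dialysis: plasma (pH 7.4) preincubated 15 min at 37 °C, spiked with compound at 1 or 10 µM (0.5% DMSO final); dialysed against 100 mM phosphate buffer pH 7.4, 6 h at 37 °C, 100 rpm; donor and receiver samples analysed by UPLC-MS/MS.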
(In general: In equilibrium dialysis free small molecules cross a membrane that holds back macromolecules.)

Series [3] concerns Mus musculus. The series is described as follows: Toxicity in ICR mouse assessed as heart weight at 150 mg/kg, po administered via gavage once daily for 14 days (reference value: 0.539 +/- 0.094 g). The format is organism-based. The note with it: in vivo, 336 h.
A short description of series [4]: Half life in beagle dog at 2 mg/kg, po administered as single dose by UPLC-MS/MS analysis. The format is ADME, organism-based, Canis lupus familiaris. The note with it: in vivo.
The next series deals with T1, Cytochrome P450 2B6 (Homo sapiens, UniProt P20813).
T1 sequence (P20813 whole entry): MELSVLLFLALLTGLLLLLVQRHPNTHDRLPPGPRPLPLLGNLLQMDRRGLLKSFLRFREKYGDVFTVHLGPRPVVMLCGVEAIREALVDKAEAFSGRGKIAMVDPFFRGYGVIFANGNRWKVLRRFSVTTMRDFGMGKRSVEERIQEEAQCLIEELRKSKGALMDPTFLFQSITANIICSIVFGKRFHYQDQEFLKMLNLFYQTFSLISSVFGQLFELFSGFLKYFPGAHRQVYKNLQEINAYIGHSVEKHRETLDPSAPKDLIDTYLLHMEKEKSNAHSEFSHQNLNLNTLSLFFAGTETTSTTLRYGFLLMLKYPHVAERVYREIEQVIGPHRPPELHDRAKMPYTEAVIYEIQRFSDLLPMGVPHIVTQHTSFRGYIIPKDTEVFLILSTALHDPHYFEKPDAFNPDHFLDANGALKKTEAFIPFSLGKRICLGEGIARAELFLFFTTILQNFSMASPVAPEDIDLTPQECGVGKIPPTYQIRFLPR
As to the kind of experiment: Inhibition of CYP2B6 in human liver microsomes at 1 to 10 uM using bupropion hydrochloride as substrate preincubated for 5 mins followed by NADPH addition measured after 30 mins by UPLC-MS/MS analysis relative to control. The format is ADME. The note with it: 0.5 h. (Microsomes from liver hold many membrane-bound enzymes, among them those of drug oxidation.)

The nature of series [5]: Protein binding in mouse plasma at 10 uM after 6 hrs by UPLC-MS/MS based equilibrium dialysis method. It is filed as ADME, cell-free. The note with it: read-out: PPB (converted). The essentials:
as §1

The target of a further series is Cytochrome P450 2D6 (Homo sapiens, UniProt P10635). As to the kind of experiment: Inhibition of CYP2D6 in human liver microsomes at 1 to 10 uM using dextromethorphan as substrate preincubated for 5 mins followed by NADPH addition measured after 30 mins by UPLC-MS/MS analysis relative to control. The format is ADME. The note with it: 0.5 h.
A short description of series [6]: Tmax in mouse at 10 mg/kg, ig administered as single dose by UPLC-MS/MS analysis. The format is ADME, organism-based. As to conditions: in vivo, po; call rule not given here. The essentials:
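Adult male mice (12 h light-dark, 22 °C, 55% humidity) fasted 12 h with free water, then given a single 10 mg/kg intragastric dose; plasma concentrations by UPLC-MS/MS; PK parameters calculated by software.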

The target in a further series is Cytochrome P450 3A4 (Homo sapiens, UniProt P08684). As to the kind of experiment: Inhibition of CYP3A4 in human liver microsomes at 1 to 10 uM using midazolam as substrate preincubated for 5 mins followed by NADPH addition measured after 30 mins by UPLC-MS/MS analysis relative to control. The format is ADME. As to conditions: 0.5 h.
The target in the next series is hERG (KCNH2) (Homo sapiens, UniProt Q12809). The series is described as follows: Inhibition of human ERG assessed as reduction in peak tail current at 10 uM at holding potential of -80 mV by patch clamp method relative to control. The essentials:
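Whole-cell patch clamp, room temperature; hold -80 mV, 2 s +50 mV depolarization then 3 s -50 mV repolarization every 30 s; peak tail current referenced to initial 50 ms step to -50 mV; 3 min vehicle stabilization, then test solution until stable (<5% over ~5 sweeps) or 6 min max; mean ± SD, n = 3.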
(Patch clamp records ionic current or voltage across a cell membrane.)

For another series, the target named is T2, Cytochrome P450 2A6 (Homo sapiens, UniProt P11509).
T2 sequence (P11509 whole entry): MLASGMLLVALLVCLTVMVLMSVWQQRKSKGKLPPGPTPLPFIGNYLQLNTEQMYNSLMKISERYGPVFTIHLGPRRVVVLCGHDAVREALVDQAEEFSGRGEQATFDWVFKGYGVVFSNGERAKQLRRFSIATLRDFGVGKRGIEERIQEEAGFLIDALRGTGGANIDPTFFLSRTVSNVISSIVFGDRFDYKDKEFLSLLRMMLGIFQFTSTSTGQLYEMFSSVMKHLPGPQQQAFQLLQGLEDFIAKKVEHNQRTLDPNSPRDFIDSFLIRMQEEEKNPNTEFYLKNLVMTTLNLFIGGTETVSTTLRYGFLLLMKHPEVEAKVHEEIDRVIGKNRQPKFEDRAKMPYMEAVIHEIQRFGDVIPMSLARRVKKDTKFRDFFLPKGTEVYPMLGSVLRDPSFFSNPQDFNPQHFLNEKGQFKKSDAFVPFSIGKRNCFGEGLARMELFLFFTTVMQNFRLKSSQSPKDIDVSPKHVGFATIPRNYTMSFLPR
As to the kind of experiment: Inhibition of CYP2A6 in human liver microsomes at 1 to 10 uM using coumarin as substrate preincubated for 5 mins followed by NADPH addition measured after 30 mins by UPLC-MS/MS analysis relative to control. It is filed as ADME. As to conditions: 0.5 h.

Series [7] in a line: Ratio of drug uptake in Sprague-Dawley rat liver to plasma at 10 mg/kg, ig administered as single dose measured after 8 hrs by UPLC-MS/MS analysis. The format is ADME, organism-based. The note with it: po.
Series [8] in a line: Protein binding in dog plasma at 1 uM after 6 hrs by UPLC-MS/MS based equilibrium dialysis method. It is filed as ADME, cell-free, Canis lupus familiaris. As to conditions: read-out: PPB (converted). The method, boiled down: as §1
Series [9] deals with Mus musculus. As to the kind of experiment: Toxicity in ICR mouse assessed as alkaline phosphatase level in serum at 150 mg/kg, po administered via gavage once daily for 14 days (reference value: 114.44 +/- 21.78 U/L). The format is organism-based. As to conditions: in vivo, 336 h. The essentials: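 ICR mice, 5 males + 5 females per group, dosed by gavage once daily at 150 mg/kg (20 ml/kg) or vehicle for 14 days; killed after the 14th dose; blood from abdominal aorta under ether anaesthesia for hematology and clinical chemistry; mean ± SD, n = 10.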

For series [10], the system named is Mus musculus. The series is described as follows: Toxicity in ICR mouse assessed as reticulocyte level in serum at 150 mg/kg, po administered via gavage once daily for 14 days (reference value: 4.73 +/- 0.56%). The format is organism-based. The note with it: in vivo, 336 h. The method, boiled down: (§2)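 Haematology on abdominal aortic blood taken at necropsy under ether anaesthesia after 14 daily gavage doses (20 ml/kg) in ICR mice, 5 per sex per group, vehicle control. Parameters: WBC, RBC, haemoglobin, platelets, reticulocyte ratio and differential leukocyte counts; mean ± SD, n = 10.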

Series [11] can be described thus: Protein binding in mouse plasma at 1 uM after 6 hrs by UPLC-MS/MS based equilibrium dialysis method. The format is ADME, cell-free. As to conditions: read-out: PPB (converted). The essentials: as §1
Series [12] is described as follows: Protein binding in rat plasma at 1 uM after 6 hrs by UPLC-MS/MS based equilibrium dialysis method. It is filed as ADME, cell-free. As to conditions: read-out: PPB (converted). The essentials: as §1
Series [13] deals with Mus musculus. The series is described as follows: Toxicity in ICR mouse assessed as lymphocyte level in serum at 150 mg/kg, po administered via gavage once daily for 14 days (reference value: 57.65 +/- 13.53%). It is filed as organism-based. The note with it: in vivo, 336 h. The method, boiled down:
as §2

Broadly, the Kp is tissue or fluid exposure divided by exposure in the circulation. In general, half-life refers to the time in which the quantity being followed falls by half. What is called Tmax is the time from dosing to the highest level. By inhibition is commonly meant the percentage by which the read-out fell short of the control.

Sequence of Cytochrome P450 3A4 (P08684 whole entry): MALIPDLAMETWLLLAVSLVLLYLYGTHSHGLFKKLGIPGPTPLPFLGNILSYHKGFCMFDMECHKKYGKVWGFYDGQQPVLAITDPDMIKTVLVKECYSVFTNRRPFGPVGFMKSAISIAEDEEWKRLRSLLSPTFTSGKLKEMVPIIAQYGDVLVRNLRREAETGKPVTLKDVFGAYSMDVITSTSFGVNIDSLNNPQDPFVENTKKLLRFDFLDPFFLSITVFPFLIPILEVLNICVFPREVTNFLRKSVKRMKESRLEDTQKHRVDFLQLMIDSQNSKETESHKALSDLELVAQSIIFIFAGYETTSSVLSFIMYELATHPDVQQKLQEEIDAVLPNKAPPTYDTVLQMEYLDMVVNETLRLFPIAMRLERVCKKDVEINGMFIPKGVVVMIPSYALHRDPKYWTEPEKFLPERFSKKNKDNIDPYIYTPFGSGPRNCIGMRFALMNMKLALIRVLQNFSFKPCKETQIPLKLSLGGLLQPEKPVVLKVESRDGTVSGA
Sequence of hERG (KCNH2) (Q12809 whole entry): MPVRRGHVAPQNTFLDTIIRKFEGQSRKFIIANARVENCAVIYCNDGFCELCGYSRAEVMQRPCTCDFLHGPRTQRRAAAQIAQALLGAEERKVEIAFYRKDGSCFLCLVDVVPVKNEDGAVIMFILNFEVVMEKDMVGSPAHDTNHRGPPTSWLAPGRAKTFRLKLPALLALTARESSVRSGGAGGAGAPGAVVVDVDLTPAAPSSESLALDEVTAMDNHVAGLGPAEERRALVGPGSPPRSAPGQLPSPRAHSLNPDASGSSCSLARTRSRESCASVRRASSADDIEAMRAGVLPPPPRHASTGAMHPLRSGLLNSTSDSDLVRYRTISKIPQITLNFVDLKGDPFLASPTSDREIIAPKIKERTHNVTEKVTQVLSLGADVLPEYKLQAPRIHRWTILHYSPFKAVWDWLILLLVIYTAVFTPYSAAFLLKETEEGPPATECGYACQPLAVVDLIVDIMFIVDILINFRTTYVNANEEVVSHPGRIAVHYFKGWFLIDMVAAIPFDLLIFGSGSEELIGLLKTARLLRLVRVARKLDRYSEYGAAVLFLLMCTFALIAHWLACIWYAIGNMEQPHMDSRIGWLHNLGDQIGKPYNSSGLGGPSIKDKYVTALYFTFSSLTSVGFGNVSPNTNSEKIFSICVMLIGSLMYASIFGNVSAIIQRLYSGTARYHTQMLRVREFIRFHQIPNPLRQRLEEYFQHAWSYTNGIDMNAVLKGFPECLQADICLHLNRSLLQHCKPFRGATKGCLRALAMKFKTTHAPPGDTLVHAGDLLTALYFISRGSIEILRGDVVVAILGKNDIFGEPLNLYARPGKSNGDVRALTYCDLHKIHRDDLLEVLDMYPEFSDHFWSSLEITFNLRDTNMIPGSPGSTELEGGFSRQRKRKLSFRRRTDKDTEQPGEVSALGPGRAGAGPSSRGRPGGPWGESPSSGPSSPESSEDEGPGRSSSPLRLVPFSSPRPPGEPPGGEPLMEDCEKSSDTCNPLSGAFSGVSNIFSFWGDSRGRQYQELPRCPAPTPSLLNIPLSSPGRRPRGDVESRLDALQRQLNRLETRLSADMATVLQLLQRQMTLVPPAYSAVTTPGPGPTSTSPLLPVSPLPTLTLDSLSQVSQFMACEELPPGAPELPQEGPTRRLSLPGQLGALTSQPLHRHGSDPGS
Sequence of Cytochrome P450 2D6 (P10635 whole entry): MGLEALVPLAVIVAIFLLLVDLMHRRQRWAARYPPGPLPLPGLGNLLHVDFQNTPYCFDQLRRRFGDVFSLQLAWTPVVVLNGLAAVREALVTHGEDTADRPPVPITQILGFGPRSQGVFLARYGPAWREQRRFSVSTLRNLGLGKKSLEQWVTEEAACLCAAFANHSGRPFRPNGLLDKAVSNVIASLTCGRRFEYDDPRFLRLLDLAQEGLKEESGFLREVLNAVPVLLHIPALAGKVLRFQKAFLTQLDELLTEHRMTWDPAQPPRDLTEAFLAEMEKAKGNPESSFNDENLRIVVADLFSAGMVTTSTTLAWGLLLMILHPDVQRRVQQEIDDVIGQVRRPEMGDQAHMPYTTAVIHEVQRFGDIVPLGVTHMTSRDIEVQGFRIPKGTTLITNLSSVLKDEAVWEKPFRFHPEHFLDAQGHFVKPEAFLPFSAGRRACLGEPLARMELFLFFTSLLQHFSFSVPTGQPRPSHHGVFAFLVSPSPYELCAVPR

In the case of `CC[Si](CC)(CC)c1ccc(N2[C@H](c3ccc(NC(=O)[C@@H]4CCCN4C(=O)[C@@H](NC(=O)OC)C(C)C)cc3)CC[C@H]2c2ccc(NC(=O)[C@@H]3CCCN3C(=O)[C@@H](NC(=O)OC)C(C)C)cc2)cc1`, the Kp at 24 h in series [1] turned out to be 31.9. The fraction unbound at 6 h, 1 µM in series [2] was 8e-05; in series [8] it was 4e-05; in [11], 8e-05; in [12], 9e-05. In addition, the Activity with Mus musculus [3] was determined as 0.567 g; in the series on Mus musculus [9], 105.7 U/L; in the series on Mus musculus [10], 3.88%; in the series on Mus musculus [13], 52.54%. For the same compound, the half-life in series [4] was 12.7 h. In addition, the “inhibition (INH)” value on Cytochrome P450 2B6, at Cytochrome P450 2D6, against Cytochrome P450 3A4 and against Cytochrome P450 2A6 was “Not Active” throughout. For the same compound, the fraction unbound at 6 h, 10 µM in [5] was 0.00011. Also, in [6], the Tmax is 3 h. Besides, the inhibition at 10 µM on hERG (KCNH2) was determined as 8.7%. Further, the Kp at 8 h in [7] turned out to be 52.9.
Consider `COC(=O)N[C@H](C(=O)N1CCC[C@H]1C(=O)Nc1ccc([C@@H]2CC[C@@H](c3ccc(NC(=O)[C@@H]4CCCN4C(=O)[C@@H](NC(=O)OC)C(C)C)cc3)N2c2ccc(C(C)(C)C)cc2)cc1)C(C)C` [OMBITASVIR], for which, in series [1], the Kp at 24 h turned out to be 22.3. The fraction unbound at 6 h, 1 µM is 3e-05 in series [2], 2e-05 in [8], 4e-05 in series [11] and 2e-05 in series [12]. This compound also showed a half-life in series [4] of 11.1 h. Further, the “inhibition (INH)” value against Cytochrome P450 2B6, at Cytochrome P450 2D6, against Cytochrome P450 3A4 and against Cytochrome P450 2A6 was “Not Active” throughout. Further, the fraction unbound at 6 h, 10 µM in series [5] is 1e-05. In addition, the time to peak (Tmax) in series [6] was found to be 3 h. The inhibition at 10 µM at hERG (KCNH2) amounted to 1.8%. In addition, the Kp at 8 h in [7] is 33.5.
